# Source: ChEMBL document CHEMBL1138626, “Synthesis and biological evaluation of reversible inhibitors of IdeS, a bacterial cysteine protease and virulence determinant” (Bioorg Med Chem, 2009)
# The source made the active and inactive calls. The calls are words filed in the database; no cut-off is given here.
# Test system: Streptococcus pyogenes
# Test: Inhibition of Streptococcus pyogenes IdeS assessed as blockade of enzyme-mediated degradation of human polyclonal immunoglobulin G by SDS-PAGE method
# Summary of the method: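 IdeS expressed in E. coli and purified, diluted in PBS pH 7.4 (1 mg/mL), preincubated 30 min at room temperature in the dark with compound in DMSO (10 mg/mL stock, 100× excess). Human polyclonal IgG (1 mg/mL in PBS) then added, 1 h at 37 °C. Samples boiled in reducing SDS sample buffer (4% SDS, 5% 2-mercaptoethanol), cleavage read on 4–20% SDS–PAGE.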
row,SMILES,Activity
1,CCCC[C@H]1CN1S(=O)(=O)c1ccc(C)cc1 (stereo partly drawn),inactive
2,Cc1ccc(S(=O)(=O)N[C@@H](CCCCN)C(=O)CCl)cc1,Active
3,Cc1ccc(S(=O)(=O)N[C@H](CO)CCCCNC(=O)OC(C)(C)C)cc1,inactive
4,Cc1ccc(S(=O)(=O)N[C@H](CN=[N+]=[N-])Cc2ccccc2)cc1,Active
5,Cc1ccc(S(=O)(=O)N2C[C@@H]2C(C)C)cc1 (stereo partly drawn),inactive
6,Cc1ccc(S(=O)(=O)N[C@H](COS(=O)(=O)c2ccc(C)cc2)Cc2ccccc2)cc1,inactive
7,Cc1ccc(S(=O)(=O)N[C@@H](CCCCNC(=O)OC(C)(C)C)CN=[N+]=[N-])cc1,inactive
8,CCCC[C@@H](COS(=O)(=O)c1ccc(C)cc1)NS(=O)(=O)c1ccc(C)cc1,inactive
9,Cc1ccc(S(=O)(=O)N[C@@H](CCCCNC(=O)OC(C)(C)C)COS(=O)(=O)c2ccc(C)cc2)cc1,inactive
10,Cc1ccc(S(=O)(=O)N[C@@H](Cc2ccccc2)C(=O)CCl)cc1,Active

# Next, values leading:
row,Activity,SMILES
1,Active,CCCC[C@@H](CC#N)NS(=O)(=O)c1ccc(C)cc1
2,inactive,Cc1ccc(S(=O)(=O)N[C@H](CO)CCCCN)cc1
3,Active,Cc1ccc(S(=O)(=O)N[C@H](CN=[N+]=[N-])C(C)C)cc1
4,Active,CCCC[C@@H](CC=O)NS(=O)(=O)c1ccc(C)cc1
5,Active,CCCC[C@@H](CN=[N+]=[N-])NS(=O)(=O)c1ccc(C)cc1
6,inactive,Cc1ccc(S(=O)(=O)N[C@H](COS(=O)(=O)c2ccc(C)cc2)C(C)C)cc1
7,Active,Cc1ccc(S(=O)(=O)N[C@H](CC=O)CCCCNC(=O)OC(C)(C)C)cc1
8,inactive,CCCC[C@@H](CO)NS(=O)(=O)c1ccc(C)cc1
9,inactive,Cc1ccc(S(=O)(=O)N[C@H](CO)Cc2ccccc2)cc1
10,inactive,Cc1ccc(S(=O)(=O)N[C@@H](CCCCN)CN=[N+]=[N-])cc1
11,inactive,Cc1ccc(S(=O)(=O)N[C@H](CO)C(C)C)cc1
12,Active,"Cc1ccc(S(=O)(=O)NC(CC=O)C(C)C)cc1 (single isomer, unassigned)"
13,Active,Cc1ccc(S(=O)(=O)N[C@H](CC=O)Cc2ccccc2)cc1
